# Experimental data published in ChEMBL document CHEMBL1130667, “Discovery of an imidazopyridine-containing 1,4-benzodiazepine nonpeptide vitronectin receptor (alpha v beta 3) antagonist with efficacy in a restenosis model” (Bioorg Med Chem Lett, 1998).
# Tests used:
# HEK293 = experiment: Antagonistic activity was measured by the adhesion of HEK 293 cells transfected with human alphaV-beta3 to vitronectin-coated plates; type: functional, cell-based
# Outline: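 HEK 293 cells transfected with human αvβ3 are allowed to adhere to vitronectin-coated plates. IC50 comes from two experiments run in triplicate, with an internal reference standard included.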
# Integrin alpha-V/beta-3 = Integrin alpha-V/beta-3 (Homo sapiens, UniProt P05106+P06756); experiment: Antagonistic activity for human vitronectin receptor (alphaV-beta3) from platelets; type: functional
# Chain of Integrin alpha-V/beta-3 (P05106 27-788 limits assumed): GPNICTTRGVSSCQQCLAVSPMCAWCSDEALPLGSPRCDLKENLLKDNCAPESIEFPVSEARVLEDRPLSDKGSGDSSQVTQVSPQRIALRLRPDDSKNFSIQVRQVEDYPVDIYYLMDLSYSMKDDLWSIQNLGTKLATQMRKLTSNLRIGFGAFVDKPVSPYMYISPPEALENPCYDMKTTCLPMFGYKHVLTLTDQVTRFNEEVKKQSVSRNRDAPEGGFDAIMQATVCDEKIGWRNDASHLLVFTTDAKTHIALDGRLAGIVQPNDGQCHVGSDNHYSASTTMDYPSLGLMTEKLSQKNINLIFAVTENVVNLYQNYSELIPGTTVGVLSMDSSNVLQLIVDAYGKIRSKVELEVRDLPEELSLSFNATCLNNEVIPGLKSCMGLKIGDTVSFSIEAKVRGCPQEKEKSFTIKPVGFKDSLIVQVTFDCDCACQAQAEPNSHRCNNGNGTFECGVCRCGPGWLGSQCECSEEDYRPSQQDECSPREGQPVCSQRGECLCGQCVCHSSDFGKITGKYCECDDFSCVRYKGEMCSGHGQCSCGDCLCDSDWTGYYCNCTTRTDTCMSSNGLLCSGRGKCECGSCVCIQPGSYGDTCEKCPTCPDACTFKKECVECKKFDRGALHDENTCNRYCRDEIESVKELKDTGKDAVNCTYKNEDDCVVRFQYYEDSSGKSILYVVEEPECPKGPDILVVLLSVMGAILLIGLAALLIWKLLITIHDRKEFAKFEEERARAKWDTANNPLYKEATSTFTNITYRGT
# Chain of Integrin alpha-V/beta-3 (P06756 31-889 limits assumed): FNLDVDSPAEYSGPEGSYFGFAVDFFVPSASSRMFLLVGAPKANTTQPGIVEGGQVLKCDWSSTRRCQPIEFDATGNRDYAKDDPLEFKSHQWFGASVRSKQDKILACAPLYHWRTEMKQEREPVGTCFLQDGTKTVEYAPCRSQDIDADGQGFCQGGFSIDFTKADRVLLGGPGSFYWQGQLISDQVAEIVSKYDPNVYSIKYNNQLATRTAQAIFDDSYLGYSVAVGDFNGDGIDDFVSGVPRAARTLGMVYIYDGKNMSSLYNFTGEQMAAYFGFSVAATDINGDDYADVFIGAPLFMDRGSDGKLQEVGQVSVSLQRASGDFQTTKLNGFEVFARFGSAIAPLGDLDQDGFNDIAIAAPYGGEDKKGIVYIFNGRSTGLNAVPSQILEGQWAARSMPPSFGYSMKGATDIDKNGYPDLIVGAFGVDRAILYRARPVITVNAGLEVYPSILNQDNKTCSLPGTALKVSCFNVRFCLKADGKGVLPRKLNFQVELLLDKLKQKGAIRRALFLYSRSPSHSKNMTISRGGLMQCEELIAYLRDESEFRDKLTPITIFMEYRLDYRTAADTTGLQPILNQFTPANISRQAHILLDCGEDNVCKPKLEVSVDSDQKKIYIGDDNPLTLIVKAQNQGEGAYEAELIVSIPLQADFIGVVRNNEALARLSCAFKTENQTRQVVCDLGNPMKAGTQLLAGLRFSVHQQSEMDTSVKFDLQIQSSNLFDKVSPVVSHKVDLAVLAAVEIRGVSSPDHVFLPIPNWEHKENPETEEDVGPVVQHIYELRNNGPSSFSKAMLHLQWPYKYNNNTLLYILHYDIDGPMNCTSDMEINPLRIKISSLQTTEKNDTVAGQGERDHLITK
# Chain of Integrin alpha-V/beta-3 (P06756 891-1048 limits assumed): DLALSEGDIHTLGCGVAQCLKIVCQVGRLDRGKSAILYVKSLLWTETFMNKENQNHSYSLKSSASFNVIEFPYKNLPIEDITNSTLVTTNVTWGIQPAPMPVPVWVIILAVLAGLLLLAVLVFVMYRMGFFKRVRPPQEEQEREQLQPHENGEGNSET
# Outline: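 Competitive binding to human αvβ3 purified from platelets; a tritiated RGD peptide is the displaced ligand. Ki values are the means of two to three separate experiments, with typical assay variability of ±10%.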
# Rattus norvegicus [1] = species: Rattus norvegicus; experiment: Compound was measured for in vitro efficacy in blocking vitronectin-induced migration of rat aortic smooth muscle cells (RASMC); type: functional, cell-based
# [2] = Biological half-life measured in plasma of rat; type: ADME, organism-based
# [3] = Oral bioavailability in rat; type: ADME, organism-based; conditions: in vivo
# [4] = (§1) Plasma clearance was measured in rat; type: ADME, organism-based; conditions: plasma
# [5] = Biological half-life measured in plasma of rat; 22-25; type: ADME, organism-based
# [6] = Bioavailability was measured in rat after oral administration; 2-4; type: ADME, organism-based; conditions: in vivo, read-out: Bioavailabiility
# Rattus norvegicus [7] = species: Rattus norvegicus; experiment: as §1; type: ADME, organism-based; conditions: in vivo
# [8] = Biological half-life measured in plasma of rat; 9-16; type: ADME, organism-based
# [9] = Bioavailability was measured in rat after oral administration; 3-7; type: ADME, organism-based; conditions: in vivo, read-out: Bioavailabiility
# Rattus norvegicus [10] = species: Rattus norvegicus; experiment: Maximum plasma concentration of compound was measured in rat; type: ADME, organism-based; conditions: in vivo
Structure (SMILES),Ki (Integrin alpha-V/beta-3),IC50 (Rattus norvegicus [1]),clearance [4],IC50 (HEK293),also measured
Cc1ccc2nc(CN(C)C(=O)c3ccc4c(c3)CNC(=O)[C@H](CC(=O)O)N4)nc-2[nH]1,0.01 µM,,,2.5 µM,
Cc1ccc2[nH]c(CNC(=O)c3ccc4c(c3)CNC(=O)[C@H](CC(=O)O)N4)nc2n1 (racemic),0.09 µM,,,20 µM,
COCCN1Cc2cc(C(=O)NCc3nc4ccc(C)[nH]c-4n3)ccc2N[C@@H](CC(=O)O)C1=O (racemic),0.05 µM,,,10 µM,
CC(C)N1Cc2cc(C(=O)N(C)Cc3nc4ncccc4[nH]3)ccc2N[C@@H](CC(=O)O)C1=O (racemic),0.004 µM,,,2 µM,
Cc1ccc2[nH]c(CNC(=O)c3ccc4c(c3)CN(Cc3ccccc3)C(=O)[C@H](CC(=O)O)N4)nc2n1 (racemic),0.06 µM,,,,
Cc1ccc2nc(CN(C)C(=O)c3ccc4c(c3)CN(Cc3ccccc3)C(=O)[C@H](CC(=O)O)N4)nc-2[nH]1 (racemic),0.013 µM,,,0.16 µM,
COCCN1Cc2cc(C(=O)N(C)Cc3nc4ncccc4[nH]3)ccc2N[C@@H](CC(=O)O)C1=O (racemic),0.0025 µM,0.23 µM,1.86 L/h/kg,0.5 µM,half-life [2]: 25 min; bioavailability [3]: 4%; Cmax (Rattus norvegicus [10]): 0.692 µg/mL

# Second part, led by results:
Ki (Integrin alpha-V/beta-3),IC50 (Rattus norvegicus [1]),clearance [4],Structure (SMILES),IC50 (HEK293),also measured
0.003 µM,,,CN(Cc1nc2ccc[nH]c-2n1)C(=O)c1ccc2c(c1)CN(C)C(=O)[C@H](CC(=O)O)N2,0.27 µM,
0.045 µM,1.6 µM,0.108 L/h/kg,Cc1ccc2nc(CNC(=O)c3ccc4c(c3)CN(C)C(=O)[C@H](CC(=O)O)N4)nc-2[nH]1,9 µM,half-life [2]: 92 min; bioavailability [3]: 8%
0.71 µM,,,Cc1cc(C)c2[nH]c(CN(C)C(=O)c3ccc4c(c3)CN(C)C(=O)[C@H](CC(=O)O)N4)nc2n1,,
0.003 µM,0.17 µM,1.02 L/h/kg,Cc1ccc2[nH]c(CN(C)C(=O)c3ccc4c(c3)CN(C)C(=O)[C@H](CC(=O)O)N4)nc2n1,0.45 µM,half-life [5]: 25 min; bioavailability [6]: 4%; clearance (Rattus norvegicus [7]): 1.14 L/h/kg
0.023 µM,,,CN(Cc1nc2ncncc2[nH]1)C(=O)c1ccc2c(c1)CN(C)C(=O)[C@H](CC(=O)O)N2,5 µM,
,0.37 µM,2.1 L/h/kg,CN(Cc1nc2ccccc2[nH]1)C(=O)c1ccc2c(c1)CN(C)C(=O)[C@H](CC(=O)O)N2,,half-life [8]: 16 min; bioavailability [9]: 7%; Cmax (Rattus norvegicus [10]): 0.819 µg/mL
0.019 µM,,,CN(Cc1nc2cc[nH]nc-2n1)C(=O)c1ccc2c(c1)CN(C)C(=O)[C@H](CC(=O)O)N2 (racemic),1.5 µM,
0.0025 µM,0.47 µM,3.3 L/h/kg,CN(Cc1nc2ccc[nH]c-2n1)C(=O)c1ccc2c(c1)CN(CCC(C)(C)C)C(=O)[C@H](CC(=O)O)N2 (racemic),0.25 µM,half-life [2]: 14 min; bioavailability [3]: < 1%; Cmax (Rattus norvegicus [10]): 0.555 µg/mL
